According to ChEMBL document CHEMBL1255376, “Comparative surveillance study of telavancin activity against recently collected gram-positive clinical isolates from across the United States” (2008):
In brackets after ≈: the same amount, converted by molar mass.

Assays:
Type in all cases: functional
Mammaliicoccus sciuri = experiment: Antibacterial activity against methicillin-susceptible coagulase-negative Staphylococcus sciuri clinical isolate by broth microdilution method
Outline: (§1)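 MICs by CLSI broth microdilution in frozen trays pre-loaded with serial dilutions of each agent. Quality-control strains run in parallel: E. faecalis ATCC 29212 and ATCC 51299, S. aureus ATCC 29213, S. pneumoniae ATCC 49619. Comparator susceptibility categories follow CLSI breakpoints. Methicillin resistance in staphylococci assigned from the oxacillin MIC.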

Staphylococcus aureus [1] = experiment: Antibacterial activity against vancomycin-intermediate methicillin-resistant Staphylococcus aureus NRS17 by broth microdilution method
Outline: (§2)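 VISA and VRSA strains from the NARSA repository were tested separately from the surveillance isolates. MICs by CLSI broth microdilution in frozen trays with serial dilutions. Quality-control strains run in parallel. Susceptibility categories follow CLSI breakpoints, and methicillin resistance was assigned from the oxacillin MIC.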

Streptococcus oralis = experiment: Antibacterial activity against Streptococcus oralis clinical isolate by broth microdilution method
Outline: (§3)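 MIC by CLSI broth microdilution in frozen microtiter trays holding serial dilutions of each agent, prepared from standard laboratory powders. E. faecalis ATCC 29212 and ATCC 51299, S. aureus ATCC 29213 and S. pneumoniae ATCC 49619 run in parallel as quality-control strains. Comparator susceptibility interpreted with CLSI breakpoints.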

Staphylococcus capitis [2] = experiment: Antibacterial activity against methicillin-resistant coagulase-negative Staphylococcus capitis clinical isolate by broth microdilution method; outline: as §1
Staphylococcus hominis = experiment: Antibacterial activity against methicillin-susceptible coagulase-negative Staphylococcus hominis clinical isolate by broth microdilution method; outline: as §1
[3] = system: Staphylococcus epidermidis; experiment: Antibacterial activity against methicillin-susceptible coagulase-negative Staphylococcus epidermidis clinical isolate by broth microdilution method; outline: as §1
Staphylococcus cohnii = experiment: Antibacterial activity against methicillin-susceptible coagulase-negative Staphylococcus cohnii clinical isolate by broth microdilution method; outline: as §1
Streptococcus sp. = experiment: Antibacterial activity against Streptococcus sp. Group F clinical isolate by broth microdilution method
Outline: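 MIC by CLSI broth microdilution in frozen microtiter trays holding serial dilutions of each agent, prepared from standard laboratory powders. Comparator susceptibility interpreted with CLSI breakpoints.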

Streptococcus pyogenes = experiment: Antibacterial activity against Streptococcus pyogenes clinical isolate by broth microdilution method; outline: as §3
Staphylococcus [4] = experiment: Antibacterial activity against methicillin-resistant coagulase-negative unspeciated Staphylococcus clinical isolate by broth microdilution method; outline: as §1
[5] = system: Staphylococcus saprophyticus; experiment: Antibacterial activity against methicillin-resistant coagulase-negative Staphylococcus saprophyticus clinical isolate by broth microdilution method; outline: as §1
Staphylococcus [6] = experiment: Antibacterial activity against methicillin-susceptible coagulase-negative unspeciated Staphylococcus clinical isolate by broth microdilution method; outline: as §1
Streptococcus pneumoniae [7] = experiment: Antibacterial activity against penicillin resistant Streptococcus pneumoniae clinical isolate by broth microdilution method; outline: as §1
Streptococcus equinus = experiment: Antibacterial activity against Streptococcus bovis clinical isolate by broth microdilution method; outline: as §3
Enterococcus faecalis [8] = experiment: Antibacterial activity against vancomycin-resistant and teichoplanin-susceptible Enterococcus faecalis clinical isolate by broth microdilution method; outline: as §1
Staphylococcus capitis [9] = experiment: Antibacterial activity against daptomycin-nonsusceptible Staphylococcus capitis isolate 1285355 by broth microdilution method; outline: as §3
[10] = system: Staphylococcus haemolyticus; experiment: Antibacterial activity against methicillin-resistant coagulase-negative Staphylococcus haemolyticus clinical isolate by broth microdilution method; outline: as §1
Staphylococcus capitis [11] = experiment: Antibacterial activity against methicillin-susceptible coagulase-negative Staphylococcus capitis clinical isolate by broth microdilution method; outline: as §1
[12] = system: Staphylococcus haemolyticus; experiment: Antibacterial activity against methicillin-susceptible coagulase-negative Staphylococcus haemolyticus clinical isolate by broth microdilution method; outline: as §1
Streptococcus sanguinis = experiment: Antibacterial activity against Streptococcus sanguinis clinical isolate by broth microdilution method; outline: as §3
Staphylococcus xylosus [13] = experiment: Antibacterial activity against methicillin-resistant coagulase-negative Staphylococcus xylosus clinical isolate by broth microdilution method; outline: as §1
[14] = system: Staphylococcus saprophyticus; experiment: Antibacterial activity against methicillin-susceptible coagulase-negative Staphylococcus saprophyticus clinical isolate by broth microdilution method; outline: as §1
Staphylococcus aureus [15] = experiment: Antibacterial activity against methicillin-resistant Staphylococcus aureus clinical isolate by broth microdilution method; outline: as §1
Staphylococcus aureus [16] = experiment: Antibacterial activity against vancomycin-, methicillin-resistant Staphylococcus aureus VRS2 by broth microdilution method; outline: as §2
Enterococcus faecalis [17] = experiment: Antibacterial activity against vancomycin-susceptible Enterococcus faecalis clinical isolate by broth microdilution method; outline: as §1
Staphylococcus simulans [18] = experiment: Antibacterial activity against methicillin-resistant coagulase-negative Staphylococcus simulans clinical isolate by broth microdilution method; outline: as §1
[19] = system: Streptococcus constellatus; experiment: Antibacterial activity against Streptococcus constellatus clinical isolate by broth microdilution method; outline: as §3
Streptococcus pneumoniae [20] = experiment: Antibacterial activity against penicillin intermediate Streptococcus pneumoniae clinical isolate by broth microdilution method; outline: as §1
Enterococcus faecium [21] = experiment: Antibacterial activity against vancomycin-susceptible Enterococcus faecium clinical isolate by broth microdilution method; outline: as §3
Streptococcus pneumoniae [22] = experiment: Antibacterial activity against penicillin susceptible Streptococcus pneumoniae clinical isolate by broth microdilution method; outline: as §1
Staphylococcus simulans [23] = experiment: Antibacterial activity against methicillin-susceptible coagulase-negative Staphylococcus simulans clinical isolate by broth microdilution method; outline: as §1
Streptococcus mitis = experiment: Antibacterial activity against Streptococcus mitis clinical isolate by broth microdilution method; outline: as §3
[24] = Antibacterial activity against Streptococcus sp. Group G clinical isolate by broth microdilution method; outline: as §3
[25] = Antibacterial activity against Streptococcus sp. Group C clinical isolate by broth microdilution method; outline: as §3
Staphylococcus xylosus [26] = experiment: Antibacterial activity against methicillin-susceptible coagulase-negative Staphylococcus xylosus clinical isolate by broth microdilution method; outline: as §1
[27] = system: Streptococcus intermedius; experiment: Antibacterial activity against Streptococcus intermedius clinical isolate by broth microdilution method; outline: as §3
Enterococcus faecium [28] = experiment: Antibacterial activity against vancomycin- and teichoplanin-nonsusceptible Enterococcus faecium clinical isolate by broth microdilution method; outline: as §1
Enterococcus faecalis [29] = experiment: Antibacterial activity against vancomycin- and teichoplanin-nonsusceptible Enterococcus faecalis clinical isolate by broth microdilution method; outline: as §1

CCCCCCCCCCNCCN[C@@]1(C)C[C@H](O[C@H]2[C@H](Oc3c4cc5cc3Oc3ccc(cc3Cl)[C@@H](O)[C@@H](NC(=O)[C@@H](CC(C)C)NC)C(=O)N[C@@H](CC(N)=O)C(=O)N[C@H]5C(=O)N[C@H]3C(=O)N[C@H](C(=O)N[C@H](C(=O)O)c5cc(O)c(CNCP(=O)(O)O)c(O)c5-c5cc3ccc5O)[C@H](O)c3ccc(c(Cl)c3)O4)O[C@H](CO)[C@@H](O)[C@@H]2O)O[C@@H](C)[C@H]1O [TELAVANCIN]
MIC50 (Mammaliicoccus sciuri): 0.25 µg/mL (≈ 0.142 µM)
MIC90 (Mammaliicoccus sciuri): 0.5 µg/mL (≈ 0.285 µM)
MIC (Staphylococcus aureus [1]): 1 µg/mL (≈ 0.57 µM)
MIC50 (Streptococcus oralis): 0.03 µg/mL (≈ 0.0171 µM)
MIC90 (Streptococcus oralis): 0.12 µg/mL (≈ 0.0684 µM)
MIC50 (Staphylococcus capitis [2]): 0.25 µg/mL (≈ 0.142 µM)
MIC90 (Staphylococcus capitis [2]): 0.5 µg/mL (≈ 0.285 µM)
MIC50 (Staphylococcus hominis): 0.25 µg/mL (≈ 0.142 µM)
MIC90 (Staphylococcus hominis): 0.5 µg/mL (≈ 0.285 µM)
MIC50 [3]: 0.25 µg/mL (≈ 0.142 µM)
MIC90 [3]: 0.5 µg/mL (≈ 0.285 µM)
MIC50 (Staphylococcus cohnii): 0.25 µg/mL (≈ 0.142 µM)
MIC90 (Staphylococcus cohnii): 0.5 µg/mL (≈ 0.285 µM)
MIC (Streptococcus sp.): 0.03 µg/mL (≈ 0.0171 µM)
MIC50 (Streptococcus sp.): 0.03 µg/mL (≈ 0.0171 µM)
MIC90 (Streptococcus sp.): 0.06 µg/mL (≈ 0.0342 µM)
MIC50 (Streptococcus pyogenes): 0.03 µg/mL (≈ 0.0171 µM)
MIC90 (Streptococcus pyogenes): 0.06 µg/mL (≈ 0.0342 µM)
MIC50 (Staphylococcus [4]): 0.25 µg/mL (≈ 0.142 µM)
MIC90 (Staphylococcus [4]): 0.5 µg/mL (≈ 0.285 µM)
MIC50 [5]: 0.25 µg/mL (≈ 0.142 µM)
MIC90 [5]: 0.5 µg/mL (≈ 0.285 µM)
MIC50 (Staphylococcus [6]): 0.25 µg/mL (≈ 0.142 µM)
MIC90 (Staphylococcus [6]): 0.5 µg/mL (≈ 0.285 µM)
MIC50 (Streptococcus pneumoniae [7]): 0.015 µg/mL (≈ 0.00854 µM)
MIC90 (Streptococcus pneumoniae [7]): 0.015 µg/mL (≈ 0.00854 µM)
MIC50 (Streptococcus equinus): 0.03 µg/mL (≈ 0.0171 µM)
MIC90 (Streptococcus equinus): 0.12 µg/mL (≈ 0.0684 µM)
MIC (Enterococcus faecalis [8]): 0.25 µg/mL (≈ 0.142 µM)
MIC (Staphylococcus capitis [9]): 1 µg/mL (≈ 0.57 µM)
MIC50 [10]: 0.25 µg/mL (≈ 0.142 µM)
MIC90 [10]: 0.5 µg/mL (≈ 0.285 µM)
MIC50 (Staphylococcus capitis [11]): 0.25 µg/mL (≈ 0.142 µM)
MIC90 (Staphylococcus capitis [11]): 0.5 µg/mL (≈ 0.285 µM)
MIC50 [12]: 0.25 µg/mL (≈ 0.142 µM)
MIC90 [12]: 0.5 µg/mL (≈ 0.285 µM)
MIC50 (Streptococcus sanguinis): 0.03 µg/mL (≈ 0.0171 µM)
MIC90 (Streptococcus sanguinis): 0.12 µg/mL (≈ 0.0684 µM)
MIC50 (Staphylococcus xylosus [13]): 0.25 µg/mL (≈ 0.142 µM)
MIC90 (Staphylococcus xylosus [13]): 0.5 µg/mL (≈ 0.285 µM)
MIC50 [14]: 0.25 µg/mL (≈ 0.142 µM)
MIC90 [14]: 0.5 µg/mL (≈ 0.285 µM)
MIC50 (Staphylococcus aureus [15]): 0.25 µg/mL (≈ 0.142 µM)
MIC90 (Staphylococcus aureus [15]): 0.25 µg/mL (≈ 0.142 µM)
MIC (Staphylococcus aureus [16]): 1 µg/mL (≈ 0.57 µM)
MIC50 (Enterococcus faecalis [17]): 0.5 µg/mL (≈ 0.285 µM)
MIC90 (Enterococcus faecalis [17]): 1 µg/mL (≈ 0.57 µM)
MIC50 (Staphylococcus simulans [18]): 0.25 µg/mL (≈ 0.142 µM)
MIC90 (Staphylococcus simulans [18]): 0.5 µg/mL (≈ 0.285 µM)
MIC50 [19]: 0.03 µg/mL (≈ 0.0171 µM)
MIC90 [19]: 0.12 µg/mL (≈ 0.0684 µM)
MIC50 (Streptococcus pneumoniae [20]): 0.015 µg/mL (≈ 0.00854 µM)
MIC90 (Streptococcus pneumoniae [20]): 0.015 µg/mL (≈ 0.00854 µM)
MIC50 (Enterococcus faecium [21]): 0.12 µg/mL (≈ 0.0684 µM)
MIC90 (Enterococcus faecium [21]): 0.25 µg/mL (≈ 0.142 µM)
MIC50 (Streptococcus pneumoniae [22]): 0.015 µg/mL (≈ 0.00854 µM)
MIC90 (Streptococcus pneumoniae [22]): 0.03 µg/mL (≈ 0.0171 µM)
MIC50 (Staphylococcus simulans [23]): 0.25 µg/mL (≈ 0.142 µM)
MIC90 (Staphylococcus simulans [23]): 0.5 µg/mL (≈ 0.285 µM)
MIC50 (Streptococcus mitis): 0.03 µg/mL (≈ 0.0171 µM)
MIC90 (Streptococcus mitis): 0.12 µg/mL (≈ 0.0684 µM)
MIC [24]: 0.03 µg/mL (≈ 0.0171 µM)
MIC50 [24]: 0.03 µg/mL (≈ 0.0171 µM)
MIC90 [24]: 0.06 µg/mL (≈ 0.0342 µM)
MIC [25]: 0.03 µg/mL (≈ 0.0171 µM)
MIC50 [25]: 0.03 µg/mL (≈ 0.0171 µM)
MIC90 [25]: 0.06 µg/mL (≈ 0.0342 µM)
MIC50 (Staphylococcus xylosus [26]): 0.25 µg/mL (≈ 0.142 µM)
MIC90 (Staphylococcus xylosus [26]): 0.5 µg/mL (≈ 0.285 µM)
MIC50 [27]: 0.03 µg/mL (≈ 0.0171 µM)
MIC90 [27]: 0.12 µg/mL (≈ 0.0684 µM)
MIC50 (Enterococcus faecium [28]): 4 µg/mL (≈ 2.28 µM)
MIC90 (Enterococcus faecium [28]): 8 µg/mL (≈ 4.56 µM)
MIC50 (Enterococcus faecalis [29]): 8 µg/mL (≈ 4.56 µM)
MIC90 (Enterococcus faecalis [29]): 16 µg/mL (≈ 9.11 µM)
